The source made the active and inactive calls.
Columns and labels:
HeLa [1] = test: Inhibition of deubiquitinase in human HeLa cell extracts assessed as increase in high molecular weight protein complexes at 10 uM incubated for 2 hrs in presence of GSH by SDS-PAGE and Coomassie Blue staining based method; type: cell-free
[2] = biological target: T1, Ubiquitin carboxyl-terminal hydrolase isozyme L5 (Homo sapiens) (UniProt Q9Y5K5); test: Inhibition of UCH-37 in human HeLa crude cell extracts assessed as induction of formation of high molecular weight complexes with […] at 10 uM incubated for 2 hrs by immunoblot analysis; type: cell-free
T1 sequence (whole entry): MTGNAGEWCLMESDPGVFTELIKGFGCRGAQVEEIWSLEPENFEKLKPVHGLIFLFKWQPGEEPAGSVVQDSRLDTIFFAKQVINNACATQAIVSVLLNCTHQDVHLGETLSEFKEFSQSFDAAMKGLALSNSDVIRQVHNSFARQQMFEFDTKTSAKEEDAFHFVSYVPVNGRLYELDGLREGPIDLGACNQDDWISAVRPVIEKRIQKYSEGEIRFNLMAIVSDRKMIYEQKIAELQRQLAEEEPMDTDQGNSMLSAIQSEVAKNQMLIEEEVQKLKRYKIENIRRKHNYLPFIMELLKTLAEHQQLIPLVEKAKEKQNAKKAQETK

HeLa [3] = test: Inhibition of deubiquitinase in human HeLa cell extracts assessed as decrease in global DUB activity at 50 uM using luminescent substrate Ub-AML; type: cell-free
How it was run: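 HeLa crude extracts used as the DUB source, prepared as for the ABP assays. Global DUB activity read by luminescence with Ub-AML substrate, using the Glo reagent protocol.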

HeLa [4] = test: Inhibition of deubiquitinase in human HeLa cell extracts assessed as increase in high molecular weight protein complexes at 10 uM incubated for 2 hrs in presence of DTT by SDS-PAGE and Coomassie Blue staining based method; type: cell-free
[5] = biological target: Ubiquitin carboxyl-terminal hydrolase 14 (Homo sapiens) (UniProt P54578); test: Inhibition of USP14 in human HeLa crude cell extracts assessed as induction of formation of high molecular weight complexes with USP14 at 10 uM incubated for 2 hrs by immunoblot analysis; type: cell-free
Chain of Ubiquitin carboxyl-terminal hydrolase 14 (Homo sapiens) (P54578 whole entry): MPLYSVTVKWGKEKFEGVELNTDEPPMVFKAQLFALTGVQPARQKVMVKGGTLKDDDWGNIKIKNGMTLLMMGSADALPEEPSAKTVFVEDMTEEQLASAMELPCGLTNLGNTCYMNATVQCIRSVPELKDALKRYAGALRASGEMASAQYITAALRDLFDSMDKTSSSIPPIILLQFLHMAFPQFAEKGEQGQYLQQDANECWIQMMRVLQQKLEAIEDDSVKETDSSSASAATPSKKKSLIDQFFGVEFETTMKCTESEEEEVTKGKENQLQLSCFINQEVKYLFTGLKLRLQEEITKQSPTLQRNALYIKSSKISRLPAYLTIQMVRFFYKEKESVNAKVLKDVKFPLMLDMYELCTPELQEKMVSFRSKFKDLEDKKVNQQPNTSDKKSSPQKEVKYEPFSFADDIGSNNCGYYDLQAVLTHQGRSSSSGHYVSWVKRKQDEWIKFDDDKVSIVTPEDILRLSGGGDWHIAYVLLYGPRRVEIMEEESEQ

HeLa [6] = test: Inhibition of deubiquitinase in human HeLa cell extracts assessed as increase in high molecular weight protein complexes at 10 uM incubated for 2 hrs by SDS-PAGE and Coomassie Blue staining based method; type: cell-free
[7] = biological target: Ubiquitin carboxyl-terminal hydrolase 14 (Homo sapiens) (UniProt P54578); test: Inhibition of USP14 in intact human HeLa cells assessed as induction of formation of high molecular weight complexes with USP14 at 10 uM incubated for 2 hrs by immunoblot analysis; type: cell-based
How it was run: (§1)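 Intact HeLa cells (DMEM, 10% FBS, about 80% confluent) treated 2 h with vehicle or 10 μM compound, with or without 10 mM DTT or 10 mM GSH. Cells washed in cold PBS and lysed in RIPA with protease and phosphatase inhibitors. High-MW species detected by SDS-PAGE immunoblot; shorter exposures served as loading control.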

HeLa [8] = test: Inhibition of deubiquitinase in human HeLa cell extracts assessed as inhibition of HA-Ub-C2Br probe labeling at 1 to 100 uM incubated for 30 mins by immunoblot analysis; type: cell-free
[9] = biological target: T2, Ubiquitin carboxyl-terminal hydrolase 28 (Homo sapiens) (UniProt Q96RU2); test: Inhibition of USP28 in human HeLa cell extracts assessed as inhibition of HA-Ub-C2Br probe labeling at 1 to 100 uM incubated for 30 mins by immunoblot analysis; type: cell-free
T2 sequence (whole entry): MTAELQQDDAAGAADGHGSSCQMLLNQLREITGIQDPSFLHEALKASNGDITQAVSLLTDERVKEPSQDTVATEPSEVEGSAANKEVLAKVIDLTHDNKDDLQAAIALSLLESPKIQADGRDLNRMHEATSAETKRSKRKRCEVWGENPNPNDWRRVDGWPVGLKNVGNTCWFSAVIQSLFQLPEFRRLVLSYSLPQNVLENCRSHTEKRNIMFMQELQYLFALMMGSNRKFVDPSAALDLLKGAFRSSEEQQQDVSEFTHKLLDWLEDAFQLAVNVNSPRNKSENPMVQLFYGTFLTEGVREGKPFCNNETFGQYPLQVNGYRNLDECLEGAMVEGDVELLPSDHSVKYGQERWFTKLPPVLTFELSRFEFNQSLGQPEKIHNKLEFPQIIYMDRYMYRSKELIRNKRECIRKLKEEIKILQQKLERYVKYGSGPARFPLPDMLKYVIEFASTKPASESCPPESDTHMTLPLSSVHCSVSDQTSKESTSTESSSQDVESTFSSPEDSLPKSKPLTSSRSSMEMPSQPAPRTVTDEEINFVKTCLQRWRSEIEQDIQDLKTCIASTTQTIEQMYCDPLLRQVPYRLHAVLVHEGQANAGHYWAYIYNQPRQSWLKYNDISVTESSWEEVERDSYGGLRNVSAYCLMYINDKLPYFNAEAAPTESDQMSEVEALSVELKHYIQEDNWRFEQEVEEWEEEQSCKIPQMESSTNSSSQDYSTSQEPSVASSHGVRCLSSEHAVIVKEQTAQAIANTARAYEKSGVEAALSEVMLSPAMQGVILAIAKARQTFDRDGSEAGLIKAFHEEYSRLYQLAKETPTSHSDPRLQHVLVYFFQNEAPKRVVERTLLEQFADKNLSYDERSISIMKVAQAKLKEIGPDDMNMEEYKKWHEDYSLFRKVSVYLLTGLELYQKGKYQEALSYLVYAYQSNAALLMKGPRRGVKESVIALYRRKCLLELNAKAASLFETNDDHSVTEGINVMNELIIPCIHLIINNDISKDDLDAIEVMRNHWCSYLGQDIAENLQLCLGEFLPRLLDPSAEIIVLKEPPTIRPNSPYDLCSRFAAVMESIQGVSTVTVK

[10] = biological target: T1, Ubiquitin carboxyl-terminal hydrolase isozyme L5 (Homo sapiens); test: Inhibition of UCH-37 in intact human HeLa cells assessed as induction of formation of high molecular weight complexes with USP14 at 10 uM incubated for 2 hrs in presence of dithiothreitol by immunoblot analysis; type: cell-based; how it was run: as §1
[11] = biological target: Ubiquitin carboxyl-terminal hydrolase 14 (Homo sapiens) (UniProt P54578); test: Inhibition of USP14 in human HeLa crude cell extracts assessed as induction of formation of high molecular weight complexes with USP14 at 10 uM incubated for 2 hrs in presence of glutathione by immunoblot analysis; type: cell-free
HeLa [12] = test: Inhibition of deubiquitinase in human HeLa cell extracts assessed as induction of accumulation of high molecular weight ubiquitylated proteins at 10 uM incubated for 2 hrs in presence of GSH by immunoblot analysis; type: cell-free
[13] = biological target: Tumor necrosis factor alpha-induced protein 3 (Homo sapiens) (UniProt P21580); test: Inhibition of A20 catalytic domain (unknown origin) assessed as reduction in cleavage of luminescent substrate Ub-AML at 100 uM
Chain of Tumor necrosis factor alpha-induced protein 3 (Homo sapiens) (P21580 whole entry, the tested form may be a part): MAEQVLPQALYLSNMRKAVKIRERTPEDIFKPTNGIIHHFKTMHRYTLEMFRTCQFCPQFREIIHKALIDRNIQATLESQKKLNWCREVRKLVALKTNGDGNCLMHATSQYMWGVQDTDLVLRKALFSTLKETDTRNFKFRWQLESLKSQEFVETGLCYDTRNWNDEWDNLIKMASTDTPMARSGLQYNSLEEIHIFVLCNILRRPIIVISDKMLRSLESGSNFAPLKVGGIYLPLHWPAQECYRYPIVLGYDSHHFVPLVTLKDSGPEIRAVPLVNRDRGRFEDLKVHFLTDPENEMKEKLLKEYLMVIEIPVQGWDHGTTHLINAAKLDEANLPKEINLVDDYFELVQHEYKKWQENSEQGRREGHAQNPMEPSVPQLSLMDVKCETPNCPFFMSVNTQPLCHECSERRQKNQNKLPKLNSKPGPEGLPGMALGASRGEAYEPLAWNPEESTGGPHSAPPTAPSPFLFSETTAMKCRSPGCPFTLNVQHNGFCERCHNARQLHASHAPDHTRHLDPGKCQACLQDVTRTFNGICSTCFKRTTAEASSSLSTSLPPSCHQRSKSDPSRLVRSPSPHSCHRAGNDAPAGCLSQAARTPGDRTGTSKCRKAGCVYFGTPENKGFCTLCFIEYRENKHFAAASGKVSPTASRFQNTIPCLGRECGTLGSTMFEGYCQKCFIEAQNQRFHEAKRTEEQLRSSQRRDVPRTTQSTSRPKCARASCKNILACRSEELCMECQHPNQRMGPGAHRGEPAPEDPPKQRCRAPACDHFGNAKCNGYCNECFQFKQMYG
How it was run: (§2)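 Purified recombinant DUBs assayed with Ub-AML as luminescent substrate, using the Glo reagent protocol and read on a microplate luminometer.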

[14] = biological target: T1, Ubiquitin carboxyl-terminal hydrolase isozyme L5 (Homo sapiens); test: Inhibition of UCH-37 in intact human HeLa cells assessed as induction of formation of high molecular weight complexes with USP14 at 10 uM incubated for 2 hrs in presence of glutathione by immunoblot analysis; type: cell-based; how it was run: as §1
Ataxin-3 (Homo sapiens) = Ataxin-3 (Homo sapiens) (UniProt P54252); test: Inhibition of human recombinant Ataxin-3 assessed as reduction in cleavage of luminescent substrate Ub-AML at 100 uM; how it was run: as §2
Chain of Ataxin-3 (Homo sapiens) (P54252 whole entry): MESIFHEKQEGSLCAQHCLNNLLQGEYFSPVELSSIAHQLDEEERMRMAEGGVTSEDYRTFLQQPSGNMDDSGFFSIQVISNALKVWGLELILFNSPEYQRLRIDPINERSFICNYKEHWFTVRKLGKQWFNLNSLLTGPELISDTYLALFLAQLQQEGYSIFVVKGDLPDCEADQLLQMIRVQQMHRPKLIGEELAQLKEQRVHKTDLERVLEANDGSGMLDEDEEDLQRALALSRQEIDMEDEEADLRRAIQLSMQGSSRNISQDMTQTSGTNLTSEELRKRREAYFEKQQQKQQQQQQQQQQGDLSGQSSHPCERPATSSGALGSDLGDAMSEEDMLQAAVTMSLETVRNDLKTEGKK

Measured: inhibition

C=CC(=O)N1C/C(=C\c2ccc([N+](=O)[O-])cc2)C(=O)/C(=C/c2ccc([N+](=O)[O-])cc2)C1
inactive: HeLa [1] | HeLa [4] | [10] | [11] | HeLa [12] | [14]
active: all other assays above
